Reference: ChEMBL document CHEMBL5058577, “EUbOPEN Chemogenomics Library 2 (Multiplex)” (2022)

Test system: HEK-293T
Assay: Multiplex assay against HEK293T
Format: toxicity, cell-based
Conditions: human
In short: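 Phenotypes for tubulin, mitochondrial mass and membrane permeability are expressed as per cents of healthy-nucleus cells. Cells were stained live at seeding with Hoechst33342, BioTracker Green Microtubule Cytoskeleton Dye, MitoTracker Red and Annexin V Alexa Fluor 680, then imaged after compound addition on a CQ1 microscope at 37°C and 5% CO2. Machine-learning gating in CellPathfinder separated Hoechst high-intensity objects from normal cells, divided normal cells by nuclear state (healthy, pyknosed, fragmented) and divided pyknosed cells into mitotic or apoptotic.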

[1] = 12 h, 1 µM, compound concentration 1 uM, replicate 1
[2] = 12 h, 1 µM, compound concentration 1 uM, replicate 2
[3] = 12 h, 10 µM, compound concentration 10 uM, replicate 1
[4] = 12 h, 10 µM, compound concentration 10 uM, replicate 2
[5] = 24 h, 1 µM, compound concentration 1 uM, replicate 1
[6] = 24 h, 1 µM, compound concentration 1 uM, replicate 2
[7] = 24 h, 10 µM, compound concentration 10 uM, replicate 1
[8] = 24 h, 10 µM, compound concentration 10 uM, replicate 2
[9] = 48 h, 1 µM, compound concentration 1 uM, replicate 1
[10] = 48 h, 1 µM, compound concentration 1 uM, replicate 2
[11] = 48 h, 10 µM, compound concentration 10 uM, replicate 1
[12] = 48 h, 10 µM, compound concentration 10 uM, replicate 2

Structure (SMILES): O=S(=O)(c1ccccc1)c1cnc2c(N3CCNCC3)cccc2c1 [INTEPIRDINE]
- Population Apoptotic (%) [1]: 40%
- Population Fragmented Nuclei (%) [1]: 7%
- Population Healthy Nuclei (%) [1]: 80%
- Population Hoechst High Intensity Objects (%) [1]: 7%
- Population Membrane Permeable-Phenotype (%) [1]: 0%
- Population Mitochondria Different-Phenotype (%) [1]: 54%
- Population Mitotic Cells (%) [1]: 60%
- Population Normal (%) [1]: 92%
- Population Pyknosed Nuclei (%) [1]: 12%
- Population Tubulin-Different-Phenotype (%) [1]: 43%
- Total Cell Count [1]: 403
- Population Apoptotic (%) [2]: 50%
- Population Healthy Nuclei (%) [2]: 74%
- Population Hoechst High Intensity Objects (%) [2]: 10%
- Population Mitochondria Different-Phenotype (%) [2]: 69%
- Population Mitotic Cells (%) [2]: 50%
- Population Normal (%) [2]: 89%
- Population Pyknosed Nuclei (%) [2]: 17%
- Population Tubulin-Different-Phenotype (%) [2]: 23%
- Total Cell Count [2]: 336
- Population Apoptotic (%) [3]: 51%
- Population Fragmented Nuclei (%) [3]: 8%
- Population Healthy Nuclei (%) [3]: 72%
- Population Hoechst High Intensity Objects (%) [3]: 10%
- Population Membrane Permeable-Phenotype (%) [3]: 0%
- Population Mitochondria Different-Phenotype (%) [3]: 70%
- Population Mitotic Cells (%) [3]: 48%
- Population Normal (%) [3]: 89%
- Population Pyknosed Nuclei (%) [3]: 18%
- Population Tubulin-Different-Phenotype (%) [3]: 58%
- Total Cell Count [3]: 326
- Population Apoptotic (%) [4]: 46%
- Population Fragmented Nuclei (%) [4]: 4%
- Population Healthy Nuclei (%) [4]: 79%
- Population Hoechst High Intensity Objects (%) [4]: 7%
- Population Mitochondria Different-Phenotype (%) [4]: 76%
- Population Mitotic Cells (%) [4]: 53%
- Population Normal (%) [4]: 92%
- Population Pyknosed Nuclei (%) [4]: 15%
- Population Tubulin-Different-Phenotype (%) [4]: 50%
- Total Cell Count [4]: 349
- Population Apoptotic (%) [5]: 28%
- Population Fragmented Nuclei (%) [5]: 6%
- Population Healthy Nuclei (%) [5]: 80%
- Population Hoechst High Intensity Objects (%) [5]: 5%
- Population Membrane Permeable-Phenotype (%) [5]: 0%
- Population Mitochondria Different-Phenotype (%) [5]: 35%
- Population Mitotic Cells (%) [5]: 71%
- Population Normal (%) [5]: 94%
- Population Pyknosed Nuclei (%) [5]: 12%
- Population Tubulin-Different-Phenotype (%) [5]: 26%
- Total Cell Count [5]: 530
- Population Apoptotic (%) [6]: 58%
- Population Fragmented Nuclei (%) [6]: 7%
- Population Healthy Nuclei (%) [6]: 85%
- Population Mitochondria Different-Phenotype (%) [6]: 43%
- Population Mitotic Cells (%) [6]: 41%
- Population Pyknosed Nuclei (%) [6]: 7%
- Population Tubulin-Different-Phenotype (%) [6]: 14%
- Total Cell Count [6]: 416
- Population Apoptotic (%) [7]: 52%
- Population Fragmented Nuclei (%) [7]: 11%
- Population Healthy Nuclei (%) [7]: 75%
- Population Hoechst High Intensity Objects (%) [7]: 6%
- Population Membrane Permeable-Phenotype (%) [7]: 0%
- Population Mitochondria Different-Phenotype (%) [7]: 50%
- Population Mitotic Cells (%) [7]: 47%
- Population Normal (%) [7]: 93%
- Population Pyknosed Nuclei (%) [7]: 12%
- Population Tubulin-Different-Phenotype (%) [7]: 33%
- Total Cell Count [7]: 439
- Population Apoptotic (%) [8]: 51%
- Population Fragmented Nuclei (%) [8]: 9%
- Population Healthy Nuclei (%) [8]: 82%
- Population Hoechst High Intensity Objects (%) [8]: 4%
- Population Mitochondria Different-Phenotype (%) [8]: 61%
- Population Mitotic Cells (%) [8]: 48%
- Population Normal (%) [8]: 95%
- Population Pyknosed Nuclei (%) [8]: 8%
- Population Tubulin-Different-Phenotype (%) [8]: 42%
- Total Cell Count [8]: 458
- Population Apoptotic (%) [9]: 17%
- Population Fragmented Nuclei (%) [9]: 12%
- Population Healthy Nuclei (%) [9]: 80%
- Population Hoechst High Intensity Objects (%) [9]: 4%
- Population Membrane Permeable-Phenotype (%) [9]: 1%
- Population Mitochondria Different-Phenotype (%) [9]: 25%
- Population Mitotic Cells (%) [9]: 82%
- Population Normal (%) [9]: 95%
- Population Pyknosed Nuclei (%) [9]: 7%
- Population Tubulin-Different-Phenotype (%) [9]: 16%
- Total Cell Count [9]: 866
- Population Apoptotic (%) [10]: 25%
- Population Fragmented Nuclei (%) [10]: 13%
- Population Healthy Nuclei (%) [10]: 79%
- Population Hoechst High Intensity Objects (%) [10]: 3%
- Population Membrane Permeable-Phenotype (%) [10]: 0%
- Population Mitochondria Different-Phenotype (%) [10]: 26%
- Population Mitotic Cells (%) [10]: 75%
- Population Normal (%) [10]: 96%
- Population Pyknosed Nuclei (%) [10]: 6%
- Population Tubulin-Different-Phenotype (%) [10]: 12%
- Total Cell Count [10]: 641
- Population Apoptotic (%) [11]: 40%
- Population Fragmented Nuclei (%) [11]: 14%
- Population Healthy Nuclei (%) [11]: 75%
- Population Hoechst High Intensity Objects (%) [11]: 4%
- Population Membrane Permeable-Phenotype (%) [11]: 0%
- Population Mitochondria Different-Phenotype (%) [11]: 45%
- Population Mitotic Cells (%) [11]: 59%
- Population Normal (%) [11]: 95%
- Population Pyknosed Nuclei (%) [11]: 10%
- Population Tubulin-Different-Phenotype (%) [11]: 30%
- Total Cell Count [11]: 606
- Population Apoptotic (%) [12]: 18%
- Population Fragmented Nuclei (%) [12]: 11%
- Population Healthy Nuclei (%) [12]: 82%
- Population Mitochondria Different-Phenotype (%) [12]: 38%
- Population Mitotic Cells (%) [12]: 81%
- Population Pyknosed Nuclei (%) [12]: 5%
- Population Tubulin-Different-Phenotype (%) [12]: 27%
- Total Cell Count [12]: 673
